Key:
[1] = test system: Calf thymus DNA; assay: Induction of dG-dC cross linking in calf thymus DNA assessed as level of dG-dC cross link per mg of DNA at 0.4 mM after 12 hrs by HPLC-ESI-MS/MS analysis; type: nucleic-acid assay; details: Bos taurus
Outline: (§1)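 CT DNA at 1 mg/mL in buffer (10 mM Tris, 50 mM NaCl, 50 mM Na2HPO4, pH 7.4) was given the compound from a DMSO solution and incubated 12 h at 37 °C. DNA was ethanol-precipitated and digested (DNase I, S1 nuclease, alkaline phosphatase, phosphodiesterase I), with 15N3-dG-dC internal standard at 9.6 nM final. Quantitation by isotope-dilution HPLC-ESI-MS/MS in positive SRM mode. Results given as fmol/mg DNA, mean ± SD of triplicates.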

[2] = Cytotoxicity against human SF-767 cells expressing moderate level of AGT assessed as cell survival after 24 hrs by CCK8 assay; details: SF767, 24 h
[3] = test system: Calf thymus DNA; assay: Induction of dG-dC cross linking in calf thymus DNA assessed as level of dG-dC cross link per mg of DNA at 0.1 mM after 12 hrs by HPLC-ESI-MS/MS analysis; type: nucleic-acid assay; details: Bos taurus; outline: as §1
[4] = Cytotoxicity against human SF126 cells expressing low level of AGT assessed as cell survival after 24 hrs by CCK8 assay; type: functional, cell-based; details: SF-126, 24 h
Outline: (§2)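 Glioma cells kept in MEM-EBSS with 10% FBS, 37 °C, 5% CO2. Seeded 5000 cells/well, grown 24 h, then 24 h drug exposure over a range of concentrations. Read-out: CCK8 (10%, 3 h), A450. Survival % = (A_drug−A_blank)/(A_control−A_blank)×100. Mean ± SD of at least three independent experiments. DMSO or ethanol vehicle kept below 0.1%.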

[5] = Induction of dG-dC cross linking in human SF763 cells expressing high level of AGT assessed as level of dG-dC cross link per mg of DNA at 0.1 mM after 12 hrs by HPLC-ESI-MS/MS analysis; type: functional
Outline: (§3)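 SF763 glioma cells (mer+, 119 fmol AGT/10^6 cells) in MEM-EBSS/10% FBS were grown to about 90% confluence and exposed for 12 h. DNA was isolated by proteinase K/RNase/phenol-chloroform, then digested with four enzymes and spiked with 15N3-dG-dC. Isotope-dilution HPLC-ESI-MS/MS; dG-dC given as fmol per mg DNA, with DNA estimated from dGuo content. Mean ± SD of triplicates.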

[6] = Induction of dG-dC cross linking in human SF763 cells expressing high level of AGT assessed as level of dG-dC cross link per mg of DNA at 0.2 mM after 12 hrs by HPLC-ESI-MS/MS analysis; type: functional; outline: as §3
[7] = Cytotoxicity against human SF763 cells expressing high level of AGT assessed as cell survival after 24 hrs by CCK8 assay in presence of O6-BG; type: functional, cell-based; details: SF763, 24 h
Outline: (§4)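 Cells were seeded at 5000 cells/well and grown 24 h. They were pretreated 2 h with O6-BG at 20 µM final, then switched to fresh medium holding ACNU or BCNU at various concentrations for 24 h. Read-out: CCK8 (10%, 3 h), absorbance 450 nm. Survival expressed relative to untreated cells after blank subtraction. Mean ± SD, ≥3 independent experiments.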

[8] = Cytotoxicity against human SF-767 cells expressing moderate level of AGT assessed as cell survival after 24 hrs by CCK8 assay in presence of O6-BG; details: SF767, 24 h
[9] = Cytotoxicity against human SF763 cells expressing high level of AGT assessed as cell survival after 24 hrs by CCK8 assay; type: functional, cell-based; details: SF763, 24 h; outline: as §2
[10] = Induction of dG-dC cross linking in human SF763 cells expressing high level of AGT assessed as level of dG-dC cross link per mg of DNA at 0.4 mM after 12 hrs by HPLC-ESI-MS/MS analysis; type: functional; outline: as §3
[11] = test system: Calf thymus DNA; assay: Induction of dG-dC cross linking in calf thymus DNA assessed as level of dG-dC cross link per mg of DNA at 0.2 mM after 12 hrs by HPLC-ESI-MS/MS analysis; type: nucleic-acid assay; details: Bos taurus; outline: as §1
[12] = Cytotoxicity against human SF126 cells expressing low level of AGT assessed as cell survival after 24 hrs by CCK8 assay in presence of O6-BG; type: functional, cell-based; details: SF-126, 24 h; outline: as §4
[13] = Drug level in MEM-EBSS treated with 3-(3-(((2-Amino-9H-purin-6-yl)oxy)methyl)benzyl)-1-(2-chloroethyl)-1-nitrosourea by HPLC-UV analysis; type: physicochemical
Outline: (§5)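 Stock dissolved in minimal DMSO, diluted into PBS (pH 7.4) or MEM-EBSS containing 10% FBS plus penicillin/streptomycin to 0.1 mM final. Incubated at 37 °C, with aliquots taken at set times over 8 h and frozen. Medium samples were deproteinized with an equal volume of acetonitrile and centrifuged. Analysis by HPLC-UV on C18, eluting 50% 50 mM ammonium acetate pH 4.5 / 50% methanol at 1.0 mL/min.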

[14] = Cytotoxicity against human SF126 cells expressing low level of AGT assessed as cell death after 24 hrs by CCK8 assay; type: functional, SF-126; outline: as §2
[15] = Cytotoxicity against human SF763 cells expressing high level of AGT assessed as cell death after 24 hrs by CCK8 assay; type: functional; outline: as §2
[16] = Retention time of the compound in PBS/MEM-EBSS treated with 3-(3-(((2-Amino-9H-purin-6-yl)oxy)methyl)benzyl)-1-(2-chloroethyl)-1-nitrosourea by HPLC-UV analysis; type: physicochemical; details: buffer; outline: as §5
[17] = Cytotoxicity against human SF-767 cells expressing high level of AGT assessed as cell death after 24 hrs by CCK8 assay; type: functional; outline: as §2
[18] = Drug level in PBS treated with 3-(3-(((2-Amino-9H-purin-6-yl)oxy)methyl)benzyl)-1-(2-chloroethyl)-1-nitrosourea by HPLC-UV analysis; type: physicochemical; details: buffer; outline: as §5
[19] = test system: SF-126; assay: Potency index, ratio IC50 of ACNU to ratio IC50 of compound for human SF126 cells expressing low level of AGT; type: functional
[20] = Half life of compound in MEM-EBSS by HPLC-UV analysis in presence of 10% fetal bovine serum; type: physicochemical; details: cattle, MEM-EBSS with 10% fetal bovine serum; outline: as §5
[21] = Retention time of the compound in PBS/MEM-EBSS by HPLC-UV analysis; type: physicochemical; details: buffer; outline: as §5
[22] = Half life of compound in PBS by HPLC-UV analysis
[23] = test system: Calf thymus DNA; assay: Induction of dG-dC cross linking in calf thymus DNA after 12 hrs by HPLC-ESI-MS/MS analysis; type: nucleic-acid assay; details: Bos taurus
Outline: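 Calf thymus DNA at 1 mg/mL in buffer (10 mM Tris, 50 mM NaCl, 50 mM Na2HPO4, pH 7.4) was treated with 0.1, 0.2 or 0.4 mM final for 12 h at 37 °C, then ethanol-precipitated. Digestion with DNase I, S1 nuclease, CIAP and phosphodiesterase I, spiked with 15N3-dG-dC internal standard. Isotope-dilution HPLC-ESI-MS/MS (SRM, positive mode), reported as fmol/mg DNA, mean ± SD of triplicates.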

[24] = Half life of compound in serum containing medium; type: ADME
Outline: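 Compound at 0.1 mM final (from DMSO stock) in MEM-EBSS with 10% FBS, penicillin/streptomycin, incubated 37 °C up to 8 h. Aliquots precipitated with equal volume acetonitrile, centrifuged, supernatant run on HPLC-UV. C18 column, 50% 50 mM ammonium acetate pH 4.5 / 50% methanol, 1.0 mL/min. Half-life read from degradation curve.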

`Cc1ncc(CNC(=O)N(CCCl)N=O)c(N)n1` [NIMUSTINE] showed an Activity [1] of 34900 fmol, an IC50 [2] of 500 µM and an Activity [3] of 8750 fmol. For the same compound, the IC50 [4] was 320 µM, the Activity [5] was 172 fmol and the Activity [6] was 447 fmol. The IC50 [7] was 1000 µM, the IC50 [8] was 400 µM and the IC50 [9] was greater than 1000 µM. It also gave an Activity [10] of 568 fmol, an Activity [11] of 16800 fmol and an IC50 [12] of 310 µM.
With `NCc1cccc(COc2nc(N)nc3nc[nH]c23)c1` the Drug metabolism [13] was “metabolite_detected”, the mortality [14] was less than 3% and the mortality [15] was less than 3%. The Retention_time [16] was 13.85 min, the mortality [17] was less than 3% and the Drug metabolism [18] was “metabolite_detected”.
In the case of `Nc1nc(OCc2cccc(CNC(=O)N(CCCl)N=O)c2)c2nc[nH]c2n1`, the Activity [1] is reported as 10300 fmol, the “Ratio IC50” value [19] is reported as greater than 6 and the IC50 [2] is reported as 25 µM. The half-life [20] was 18 min, the Activity [3] was 3880 fmol and the IC50 [4] was 50 µM. It also gave a Retention_time [21] of 23.93 min, an Activity [5] of 267 fmol and an Activity [6] of 713 fmol. It also gave an IC50 [9] of 35 µM, an Activity [10] of 787 fmol and an Activity [11] of 6100 fmol. For the same compound, the half-life [22] was 30 min and the Activity [23] was “Dose-dependent effect”.
For `Nc1nc(OCc2cccc(CN=C=O)c2)c2nc[nH]c2n1`, the Drug metabolism [13] was “metabolite_detected”, the Retention_time [16] was 16.25 min and the Drug metabolism [18] was “metabolite_detected”.
In the case of `O=NN(CCCl)C(=O)NCCCl` [CARMUSTINE], the Activity [1] is reported as 24300 fmol, the IC50 [2] is reported as 45 µM and the half-life [24] is reported as 15 min. For the same compound, the Activity [3] was 6160 fmol, the IC50 [4] was 20 µM and the Activity [5] was 145 fmol. The Activity [6] was 224 fmol, the IC50 [7] was 55 µM and the IC50 [8] was 30 µM. For the same compound, the IC50 [9] was 100 µM, the Activity [10] was 342 fmol and the Activity [11] was 13600 fmol. The IC50 [12] was 25 µM.

Reference: ChEMBL document CHEMBL3779845, “Synthesis and antitumor activity evaluation of a novel combi-nitrosourea prodrug: Designed to release a DNA cross-linking agent and an inhibitor of O(6)-alkylguanine-DNA alkyltransferase” (Bioorg Med Chem, 2016)
